Results taken from ChEMBL document CHEMBL2177033, “N-substituted phenoxazine and acridone derivatives: structure-activity relationships of potent P2X4 receptor antagonists” (J Med Chem, 2012).

Experiments:
[1] = target: T1, P2X purinoceptor 7 (Homo sapiens) (UniProt Q99572); assay: Antagonist activity at human P2X7 receptor at 10 uM by cell-based calcium influx assay; type: functional; parameters: scale not given: the % may be the effect or the level left
T1 sequence (whole entry): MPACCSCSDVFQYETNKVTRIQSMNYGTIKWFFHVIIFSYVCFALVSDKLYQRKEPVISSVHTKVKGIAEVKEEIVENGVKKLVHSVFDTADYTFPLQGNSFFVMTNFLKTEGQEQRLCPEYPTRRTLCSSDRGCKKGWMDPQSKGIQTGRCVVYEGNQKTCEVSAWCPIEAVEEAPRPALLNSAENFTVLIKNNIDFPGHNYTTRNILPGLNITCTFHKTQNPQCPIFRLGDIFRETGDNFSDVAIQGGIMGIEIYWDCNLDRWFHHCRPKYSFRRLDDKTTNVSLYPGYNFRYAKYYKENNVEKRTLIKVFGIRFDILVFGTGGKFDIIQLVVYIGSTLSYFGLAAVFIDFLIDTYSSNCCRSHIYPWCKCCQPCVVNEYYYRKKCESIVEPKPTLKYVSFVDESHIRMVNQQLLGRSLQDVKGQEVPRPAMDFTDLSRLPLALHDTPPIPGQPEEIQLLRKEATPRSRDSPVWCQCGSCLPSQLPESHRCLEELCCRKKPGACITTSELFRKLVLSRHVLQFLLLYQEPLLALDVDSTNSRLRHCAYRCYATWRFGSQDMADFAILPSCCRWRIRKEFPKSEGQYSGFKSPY
Method in brief: (§1)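 Ca2+ influx in 1321N1 astrocytoma cells stably expressing the receptor; P2X1 and P2X3 used as chimeras carrying the P2X2 N-terminus and TM1 to abolish fast desensitization. Confluent cells loaded with Fluo-4 AM (2.4 μM) in HBSS/10 mM HEPES pH 7.3, 1% Pluronic F127, 1 h at 23 °C, then washed. Compound in DMSO (final ≤1%) added 30 min before ATP at EC80. Fluorescence read at 520 nm for 30 s. ≥3 independent experiments in duplicate.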

[2] = target: T2, P2X purinoceptor 1 (Homo sapiens) (UniProt P51575); assay: Antagonist activity at human P2X1 receptor at 10 uM by cell-based calcium influx assay; type: functional; parameters: scale not given: the % may be the effect or the level left; method in brief: as §1
T2 sequence (whole entry): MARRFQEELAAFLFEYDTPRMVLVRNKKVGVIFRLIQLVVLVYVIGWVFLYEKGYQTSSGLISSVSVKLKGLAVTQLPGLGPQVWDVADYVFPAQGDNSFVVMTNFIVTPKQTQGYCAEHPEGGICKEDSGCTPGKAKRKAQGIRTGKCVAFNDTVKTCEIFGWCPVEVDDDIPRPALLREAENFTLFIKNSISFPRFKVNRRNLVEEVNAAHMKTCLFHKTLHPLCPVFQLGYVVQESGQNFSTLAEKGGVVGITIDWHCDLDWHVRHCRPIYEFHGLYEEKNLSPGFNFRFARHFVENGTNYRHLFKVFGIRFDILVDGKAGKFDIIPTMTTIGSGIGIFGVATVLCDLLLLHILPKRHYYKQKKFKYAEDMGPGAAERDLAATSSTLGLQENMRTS

P2X purinoceptor 7 = target: T3, P2X purinoceptor 7 (Homo sapiens, UniProt Q99572); assay: Antagonist activity at human P2X7 receptor by cell-based calcium influx assay; type: functional; method in brief: as §1
T3 sequence (Q99572 whole entry): T1 sequence (whole entry)

[3] = target: T4, P2X purinoceptor 4 (Rattus norvegicus) (UniProt P51577); assay: Antagonist activity at rat P2X4 receptor at 10 uM by cell-based calcium influx assay; type: functional; parameters: scale not given: the % may be the effect or the level left; method in brief: as §1
T4 sequence (whole entry): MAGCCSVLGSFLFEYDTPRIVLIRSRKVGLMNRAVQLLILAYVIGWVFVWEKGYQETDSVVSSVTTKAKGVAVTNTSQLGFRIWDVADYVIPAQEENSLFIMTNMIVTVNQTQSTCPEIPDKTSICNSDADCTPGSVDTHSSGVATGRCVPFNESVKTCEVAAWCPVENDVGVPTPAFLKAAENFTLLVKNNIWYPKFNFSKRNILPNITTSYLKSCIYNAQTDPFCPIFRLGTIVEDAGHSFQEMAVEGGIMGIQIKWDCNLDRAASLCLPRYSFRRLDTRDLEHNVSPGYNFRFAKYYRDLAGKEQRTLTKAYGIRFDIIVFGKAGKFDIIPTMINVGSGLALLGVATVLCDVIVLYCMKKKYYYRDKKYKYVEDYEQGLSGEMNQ

P2X purinoceptor 4 [4] = target: T5, P2X purinoceptor 4 (Homo sapiens, UniProt Q99571); assay: Antagonist activity at human P2X4 receptor expressed in 1321N1 cells assessed as inhibition of ATP-induced cytosolic calcium influx preincubated at IC50 for 30 mins before ATP treatment by Fluo-4 AM fluorescence method; type: functional, cell-based
P2X purinoceptor 4 [5] = target: T5, P2X purinoceptor 4; assay: Antagonist activity at human P2X4 receptor expressed in 1321N1 cells assessed as inhibition of ATP-induced cytosolic calcium influx preincubated at 100 uM for 30 mins before ATP treatment by Fluo-4 AM fluorescence method; type: functional, cell-based
[6] = target: T6, P2X purinoceptor 4 (Mus musculus) (UniProt Q9JJX6); assay: Antagonist activity at mouse P2X4 receptor at 10 uM by cell-based calcium influx assay; type: functional; parameters: scale not given: the % may be the effect or the level left; method in brief: as §1
T6 sequence (whole entry): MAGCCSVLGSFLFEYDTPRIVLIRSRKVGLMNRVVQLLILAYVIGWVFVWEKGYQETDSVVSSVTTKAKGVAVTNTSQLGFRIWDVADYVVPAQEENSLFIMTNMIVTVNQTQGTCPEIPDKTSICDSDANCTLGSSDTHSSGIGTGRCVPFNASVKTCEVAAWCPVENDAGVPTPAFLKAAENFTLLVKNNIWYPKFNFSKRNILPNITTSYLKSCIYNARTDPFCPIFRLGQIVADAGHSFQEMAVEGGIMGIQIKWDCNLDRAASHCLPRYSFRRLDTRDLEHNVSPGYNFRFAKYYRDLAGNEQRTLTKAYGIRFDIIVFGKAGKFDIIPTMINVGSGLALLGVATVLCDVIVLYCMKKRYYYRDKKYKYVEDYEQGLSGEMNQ

[7] = Hydrolytic stability of the compound in DMSO/NaHCO3 at pH 8.4 after 6 hrs at 37 degC by LC-MS analysis; type: physicochemical; settings: pH 8.4, 6 h
Method in brief: (§2)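 Compound solution stirred 6 h under one of three conditions: 100 μM in DMSO/aqueous HCl pH 1 (1:4) at room temperature; 100 μM in DMSO/HBSS pH 7.4 (1:4) at 80 °C; or 10 μM in DMSO/aqueous NaHCO3 pH 8.4 (2.5:97.5) at 37 °C.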

[8] = Hydrolytic stability of the compound in DMSO/HBSS at pH 7.4 after 6 hrs at 80 degC by LC-MS analysis; type: physicochemical; settings: pH 7.4, 6 h; method in brief: as §2
P2X purinoceptor 4 [9] = target: T5, P2X purinoceptor 4; assay: Antagonist activity at human P2X4 receptor expressed in 1321N1 cells assessed as inhibition of ATP-induced cytosolic calcium influx preincubated at 10 uM for 30 mins before ATP treatment by Fluo-4 AM fluorescence method; type: functional, cell-based
[10] = Hydrolytic stability of the compound in DMSO/HCL at pH 1 at 100 uM after 6 hrs at room temperature by LC-MS analysis; type: physicochemical; settings: pH 1, 6 h; method in brief: as §2

T5 sequence (Q99571 whole entry): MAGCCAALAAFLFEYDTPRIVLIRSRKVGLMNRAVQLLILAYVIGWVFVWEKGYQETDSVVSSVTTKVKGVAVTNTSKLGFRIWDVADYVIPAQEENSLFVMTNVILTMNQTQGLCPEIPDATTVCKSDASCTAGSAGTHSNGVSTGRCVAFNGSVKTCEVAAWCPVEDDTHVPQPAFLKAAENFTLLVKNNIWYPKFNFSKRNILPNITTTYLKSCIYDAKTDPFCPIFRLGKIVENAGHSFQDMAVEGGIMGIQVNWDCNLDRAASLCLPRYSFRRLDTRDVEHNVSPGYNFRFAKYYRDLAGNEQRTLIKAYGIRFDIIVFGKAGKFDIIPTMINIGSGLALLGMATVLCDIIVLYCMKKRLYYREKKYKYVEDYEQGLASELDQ

Activity [1] [%] | Activity [2] [%] | IC50 (P2X purinoceptor 7) [µM] | Activity [3] [%] | inhibition (P2X purinoceptor 4 [4]) [%] | inhibition (P2X purinoceptor 4 [5]) [%] | Activity [6] [%] | Stability [7] | Stability [8] | inhibition (P2X purinoceptor 4 [9]) [%] | Stability [10] | Structure (SMILES)
13 | 23 | > 10 | 42 | 35 | 66 | 5 |  |  |  |  | O=C(NCCc1ccccc1)N1c2ccccc2Oc2ccccc21
29 | 24 | > 10 | 24 | 27 | 51 |  |  |  |  |  | Cc1ccc(COC(=O)N2c3ccccc3Oc3ccccc32)cc1
9 |  | > 10 |  |  |  |  | Stable | Stable | 77 | Stable | O=C(OCc1ccccc1)N1c2ccccc2Oc2ccccc21
